Results from ChEMBL document CHEMBL1123760, “Synthesis and oral antifungal activity of novel azolylpropanolones and related compounds” (1987).
In brackets after ≈: the same amount, converted by molar mass.

Assays:
Assay type in all cases: functional
[1] = test system: Candida albicans; assay: In vitro antifungal activity against Candida albicans; settings: Candida albicans; read-out: MIC
Procedure, shortened: (§1)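 Broth microdilution MIC in Sabouraud's glucose broth; final inocula 1 × 10^5 cells/mL (yeast) or 1 × 10^5 conidia/mL (mold and dermatophyte).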

[2] = test system: Candida albicans; assay: Minimum effective concentration for inhibition of pseudomycelium formation in Candida albicans; settings: Candida albicans; read-out: MEC
Procedure, shortened: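 C. albicans KE-2 (clinical isolate) at a final 1 × 10^6 yeast cells/mL in EMEM with 20% calf serum; compounds diluted by the same microtiter system as for MICs. After incubation, wells were Giemsa-stained (5% in phosphate buffer) and read by microscope. MEC is the lowest concentration preventing typical pseudomycelium formation.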

[3] = test system: Aspergillus fumigatus; assay: In vitro antifungal activity against Aspergillus fumigatus; settings: Aspergillus fumigatus; read-out: MIC; procedure, shortened: as §1
[4] = test system: Trichophyton benhamiae; assay: In vitro antifungal activity against Trichophyton asteroides; settings: Trichophyton benhamiae; read-out: MIC; procedure, shortened: as §1

Row | Structure (SMILES) | MIC [1] | minimal effective concentration [2] | MIC [3] | MIC [4]
1 | O=S1O[C@H](c2ccccc2)[C@@](Cn2cncn2)(c2ccc(Cl)cc2Cl)O1 (some centres not stated) | > 100 mg/L | 0.04 µg/mL | 50 mg/L (≈ 122 µM) | 0.1 mg/L (≈ 0.244 µM)
2 | Cc1ccc([C@H]2OC(=O)O[C@]2(Cn2cncn2)c2ccc(C)cc2)cc1 | > 100 mg/L | 1.25 µg/mL | > 100 mg/L | 3.1 mg/L (≈ 8.87 µM)
3 | O=C1O[C@H](c2ccc(F)cc2)[C@@](Cn2ccnc2)(c2ccc(Cl)cc2Cl)O1 | 100 mg/L (≈ 246 µM) | 0.16 µg/mL | 50 mg/L (≈ 123 µM) | 0.2 mg/L (≈ 0.491 µM)
4 | Cc1ccc([C@H]2OC(=O)O[C@]2(Cn2cncn2)c2ccccc2Cl)cc1 | > 100 mg/L | 0.63 µg/mL | > 100 mg/L | 3.1 mg/L (≈ 8.38 µM)
5 | COc1ccc(C(=O)C(O)(Cn2cnnc2)c2ccc(OC)cc2)cc1 (configuration not stated) | > 100 mg/L | 2.5 µg/mL | > 100 mg/L | 50 mg/L (≈ 141 µM)
6 | OC(Cc1ccc(Cl)cc1)(c1ccccc1)C(O)(Cn1cncn1)c1ccc(Cl)cc1Cl (configuration not stated) | > 100 mg/L | 20 µg/mL | > 100 mg/L | 50 mg/L (≈ 102 µM)
7 | CC(C)C(C)(O)C(O)(Cn1cncn1)c1ccccc1 (configuration not stated) | > 100 mg/L | 10 µg/mL | > 100 mg/L | 6.3 mg/L (≈ 22.9 µM)
8 | CC(C)C(O)(Cn1cncn1)C(O)(c1ccc(Cl)cc1)c1ccc(Cl)cc1 (configuration not stated) | > 100 mg/L | > 20 µg/mL | > 100 mg/L | 6.3 mg/L (≈ 15.5 µM)
9 | CC(C)C(O)(Cn1cncn1)C(C)(O)c1ccc(Cl)cc1 (configuration not stated) | > 100 mg/L | 5 µg/mL | 50 mg/L (≈ 161 µM) | 1.6 mg/L (≈ 5.16 µM)
10 | O=S1O[C@H](c2ccc(Cl)cc2)[C@](Cn2cncn2)(c2ccc(Cl)cc2Cl)O1 (some centres not stated) | > 100 mg/L | 0.02 µg/mL | > 100 mg/L | 0.1 mg/L (≈ 0.225 µM)
11 | O=S1O[C@H](c2ccccc2)[C@](Cn2cncn2)(c2ccc(Cl)cc2Cl)O1 (some centres not stated) | > 100 mg/L | 0.08 µg/mL | > 100 mg/L | 0.1 mg/L (≈ 0.244 µM)
12 | OC(c1ccc(Cl)cc1)C(O)(Cn1ccnc1)c1ccc(Cl)cc1 (configuration not stated) | > 100 mg/L | > 20 µg/mL | > 100 mg/L | 50 mg/L (≈ 138 µM)
13 | CCCC(O)C(O)(Cn1cncn1)c1ccc(Cl)cc1Cl (configuration not stated) | > 100 mg/L | 0.04 µg/mL | 50 mg/L (≈ 151 µM) | 0.1 mg/L (≈ 0.303 µM)
14 | OC(c1cccc(Cl)c1)C(O)(Cn1cncn1)c1cccc(Cl)c1 (configuration not stated) | > 100 mg/L | > 20 µg/mL | > 100 mg/L | 3.1 mg/L (≈ 8.51 µM)
15 | O=C(c1ccco1)C(O)(Cn1cncn1)c1ccco1 (configuration not stated) | > 100 mg/L | > 20 µg/mL | > 100 mg/L | 100 mg/L (≈ 366 µM)
16 | CCCC(=O)C(O)(Cn1cncn1)c1ccccc1Cl (configuration not stated) | > 100 mg/L | 0.04 µg/mL | 100 mg/L (≈ 340 µM) | 0.8 mg/L (≈ 2.72 µM)
17 | CC(C)C(O)C(O)(Cn1cncn1)c1ccc(Cl)cc1Cl (configuration not stated) | > 100 mg/L | 0.04 µg/mL | 50 mg/L (≈ 151 µM) | 0.1 mg/L (≈ 0.303 µM)
18 | CCCCC(O)(Cn1cncn1)C(=O)c1ccc(Cl)cc1Cl (configuration not stated) | 100 mg/L (≈ 292 µM) | 0.31 µg/mL | 50 mg/L (≈ 146 µM) | 0.1 mg/L (≈ 0.292 µM)
19 | CCC[C@H]1OC(=O)O[C@]1(Cn1cncn1)c1ccc(Cl)cc1Cl | 100 mg/L (≈ 281 µM) | 0.16 µg/mL | > 100 mg/L | 1.6 mg/L (≈ 4.49 µM)
20 | O=C(c1cccs1)C(O)(Cn1ccnc1)c1ccc(Cl)cc1 (configuration not stated) | > 100 mg/L | 5 µg/mL | > 100 mg/L | 0.8 mg/L (≈ 2.4 µM)
21 | CC(O)(c1ccc(Cl)cc1)C(O)(Cn1ccnc1)c1ccc(Cl)cc1 (configuration not stated) | > 100 mg/L | 1.25 µg/mL | > 100 mg/L | 0.8 mg/L (≈ 2.12 µM)
22 | Clc1ccc([C@@]2(Cn3cncn3)OCO[C@@H]2c2ccccc2)c(Cl)c1 | > 100 mg/L | 0.08 µg/mL | 12.5 mg/L (≈ 33.2 µM) | 0.2 mg/L (≈ 0.532 µM)
23 | CC(O)(c1ccc(F)cc1)C(O)(Cn1ccnc1)c1ccc(Cl)cc1 (configuration not stated) | > 100 mg/L | 2.5 µg/mL | > 100 mg/L | 0.4 mg/L (≈ 1.11 µM)
